Source: PubChem
DNA FID counter: displaces DNA intercalator in HCV helicase counter-screen | DNA fluorescent intercalator displacement, fluorescence | inhibition, % at 7.9 µM | 290,000 tested, 0.17% active | AID 1845; in the data active = inhibition above about 37%;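 also: 0% = vehicle and 100% = reference compound; higher means more ethidium bromide displaced from hairpin DNA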
TRPC6 act: activators of mouse TRPC6 channel; 310,000 tested, 0.13% active; Q61143; B-score at 10 µM; HEK293-TRPC6 membrane potential dye fluorescence; hits give high values;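 active = B-score of the integrated fluorescence ratio above library mean plus 3 SD, and starting fluorescence ratio within library mean plus 5 SD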;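 also: higher score means more depolarization so channel activation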
Target sequence (Q61143 whole entry, looked up): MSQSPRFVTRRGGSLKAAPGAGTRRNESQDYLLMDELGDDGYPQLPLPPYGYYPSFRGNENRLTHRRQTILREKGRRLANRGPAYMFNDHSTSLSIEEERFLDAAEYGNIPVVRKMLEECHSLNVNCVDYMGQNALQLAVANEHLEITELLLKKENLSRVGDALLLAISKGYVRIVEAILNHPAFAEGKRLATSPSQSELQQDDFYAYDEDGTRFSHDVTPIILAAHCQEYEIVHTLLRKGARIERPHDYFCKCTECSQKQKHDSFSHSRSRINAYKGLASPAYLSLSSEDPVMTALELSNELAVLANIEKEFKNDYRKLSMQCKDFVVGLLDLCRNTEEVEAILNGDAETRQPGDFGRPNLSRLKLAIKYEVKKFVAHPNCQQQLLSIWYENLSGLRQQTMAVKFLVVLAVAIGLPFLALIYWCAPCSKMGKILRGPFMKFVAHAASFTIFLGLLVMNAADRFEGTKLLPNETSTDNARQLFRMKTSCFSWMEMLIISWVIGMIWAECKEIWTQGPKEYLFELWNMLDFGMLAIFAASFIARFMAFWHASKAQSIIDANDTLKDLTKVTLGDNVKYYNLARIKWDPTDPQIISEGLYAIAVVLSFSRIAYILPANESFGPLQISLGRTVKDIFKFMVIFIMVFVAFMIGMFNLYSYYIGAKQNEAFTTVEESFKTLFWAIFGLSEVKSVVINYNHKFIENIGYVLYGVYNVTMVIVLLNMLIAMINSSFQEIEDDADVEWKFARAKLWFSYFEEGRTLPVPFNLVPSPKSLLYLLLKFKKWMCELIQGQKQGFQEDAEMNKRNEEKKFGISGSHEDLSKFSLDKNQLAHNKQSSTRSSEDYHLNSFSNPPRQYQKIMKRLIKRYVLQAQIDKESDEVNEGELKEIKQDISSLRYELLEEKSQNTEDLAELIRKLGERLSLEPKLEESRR
TRPC4 agonist: TRPC4 (mouse) channel activation; Q9QUQ5; HEK293 TRPC4beta/mu-opioid, Fluo4 calcium fluorescence; hits give high values; B-score at 10 µM; 310,000 tested, 0.49% active;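 active = B-score above 5 SD of library B-scores, and initial fluorescence ratio not above library mean plus 5 SD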;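 also: positive B-score marks a calcium rise read as TRPC4 activation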
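Material: TRPC4beta and mu-opioid receptor HEK293 stable cells | Incubation: 45 min room-temperature Fluo4 loading, 110 s read | Detection: Kinetic Fluo4 calcium fluorescence | Measure: Integrated baseline-normalised fluorescence ratio, converted to per-well B score | Benchmarks: Low control buffer alone, high control maximal DAMGO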
TRPC4 potent: TRPC4 (mouse) allosteric potentiation | B-score at 10 µM | Q9QUQ5 | AID 2227 | 310,000 tested, 0.42% active | HEK293 TRPC4beta/mu-opioid, DAMGO EC20, Fluo-4 Ca2+ flux; hits give high values;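 active = B-score of calcium response area above 5 SD of library B-scores, with initial fluorescence ratio within 5 SD of library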;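 also: B-score of integrated fluorescence ratio over time as area under calcium response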
TRPC4 inh: TRPC4 (mouse) channel inhibition; Q9QUQ5; HEK293 TRPC4beta/mu-opioid, DAMGO-evoked Fluo4 calcium flux; hits give low values; B-score at 10 µM; 300,000 tested, 0.39% active; AID 2247;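 active = B-score over 3 SD under the library average, no early fluorescence shift, positive overall ratio signal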
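Assay system: HEK293 cells with stable TRPC4beta plus mu-opioid receptor expression. Dosing: single dose. Measured by: Fluo4 Ca2+ flux fluorescence. Also added: DAMGO in two steps, submaximal then maximal. Read-out: B score from integrated Fluo4 fluorescence ratio.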
TRPC6 inh: blocks the mouse TRPC6 cation channel; AID 2553; HEK293-TRPC6, membrane potential dye, ACh-evoked depolarization; hits give low values; Q61143; B-score at 10 µM; 310,000 tested, 1.1% active;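 active = B-score under library mean minus 3 SD, initial fluorescence not abnormally high, positive integrated signal ratio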;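 also: B-score derived from integrated fluorescence ratio over the kinetic read; more negative B-score means stronger inhibition of depolarization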
TRPC4 sel inh 2: second selectivity test of TRPC6 inhibitors: effect on mouse TRPC4 | 920 tested, 42% active | HEK293 TRPC4/MOR, membrane potential dye fluorescence; channel activated by saturating DAMGO dose | AID 2776 | inhibition, % at 10 µM | shares compounds with TRPC6 inh;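 active = compounds whose fluorescence signal differed from control wells by over 3 SD, either direction, in both duplicate plates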
TRPC4 spec: selectivity of TRPC6 inhibitors: effect on mouse TRPC4 | shares compounds with TRPC6 inh | HEK293 TRPC4/mu-opioid, membrane potential fluorescence | activity change, negative = inhibition, % at 10 µM | 920 tested, 61% active;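 active = rise or fall in signal beyond 3 SD of buffer-only wells in both replicate plates, either sign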;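 also: integrated kinetic ratio of fluorescence range over baseline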
HEK293 MPD ctr 2-1: parental HEK293 nonspecific activity of TRPC6 inhibitors, second screen; signal change vs control, % at 10 µM; parental HEK293 membrane potential dye fluorescence; maximal acetylcholine challenge after compound addition; shares compounds with TRPC6 inh; AID 2779; 920 tested, 31% active;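 active = membrane potential signal moving either way by over 3 SD of the maximum-effect control, in both duplicate plates, meaning non-specific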
HEK293 MPD ctr-1: counter-screen for TRPC6 inhibitors: effect in parental HEK293 cells; shares compounds with TRPC6 inh; parental HEK293 membrane potential dye fluorescence; membrane potential signal change, % at 10 µM; 920 tested, 60% active; AID 2780;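 active = membrane potential signal shifting up or down by more than 3 SD of buffer-only wells, on both duplicate plates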
HEK293 MPD ctr-2: counter-screen for TRPC6 modulators: effect in parental HEK293 cells | 2,400 tested, 51% active | shares compounds with TRPC6 inh | membrane potential signal change, % at 10 µM | membrane potential dye fluorescence;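 active = membrane potential signal moves up or down beyond 5 SD from buffer-only wells, on both duplicate plates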
HEK293 MPD ctr 2-2: second check of TRPC6 modulator effects in parental HEK293 cells | inhibition, % at 10 µM | shares compounds with TRPC6 inh | 2,400 tested, 14% active | membrane potential dye fluorescence; after compound, maximal acetylcholine stimulation;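 active = membrane potential signal drops by more than 5 SD from the mean control signal, in both duplicate plates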;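 also: plate controls were acetylcholine ECmax control wells for no effect and buffer only wells for full effect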
TRPC4/MOR mod: tests whether TRPC6 modulators also affect mouse TRPC4; shares compounds with TRPC6 inh; HEK293 TRPC4/mu-opioid, membrane potential fluorescence; percent change from control (negative = decrease, positive = increase), % at 10 µM; 2,400 tested, 69% active; AID 488927;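 active = membrane potential signal moved up or down beyond 5 SD of buffer control wells, in both duplicate plates, actives on both sides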;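 also: plate controls were assay buffer wells for no effect and DAMGO maximal-effect wells for full effect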
TRPC4 ctr inh 2: mouse TRPC4 off-target activity of TRPC6 modulators, second screen; AID 488928; HEK293 TRPC4/mu-opioid, membrane potential dye fluorescence; stimulated with maximal-effect DAMGO; inhibition, % at 10 µM; shares compounds with TRPC6 inh; 2,400 tested, 55% active;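 active = drop in membrane potential signal beyond 5 SD of the control wells in both duplicate plates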;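 also: TRPC4 counter screen for TRPC6 hits run under conditions tuned for TRPC6 not TRPC4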
TRPC6 block conf: confirmation of mouse TRPC6 inhibitors; inhibition, % at 10 µM; AID 488960; HEK293-TRPC6, membrane potential dye, ACh-evoked depolarization; 3,300 tested, 43% active; shares compounds with TRPC6 inh;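 active = fluorescence ratio falls more than 5 SD below the full-stimulation control mean, in both duplicate runs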;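 also: integrated fluorescence ratio of peak minus minimum over baseline after agonist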
TRPC6 act confirm: confirmation of mouse TRPC6 activators. shares compounds with TRPC6 inh. HEK293-TRPC6 membrane potential dye fluorescence, FDSS. activation, % at 10 µM. 2,800 tested, 11% active;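 active = ratio signal rise beyond 5 SD above unstimulated control wells' mean, seen in both duplicate runs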;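 also: plate controls were buffer EC0 wells for no effect and acetylcholine ECmax response for full effect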
Starred values were filed as active, the others as inactive; i = inactive; . = no result given; + = active, no number; ! = repeats disagree. A selection: hits, their analogues and other compounds. The true share with any hit is near 2.3%.

SMILES	DNA FID counter	TRPC6 act	TRPC4 agonist	TRPC4 potent	TRPC4 inh	TRPC6 inh	TRPC4 sel inh 2	TRPC4 spec	HEK293 MPD ctr 2-1	HEK293 MPD ctr-1	HEK293 MPD ctr-2	HEK293 MPD ctr 2-2	TRPC4/MOR mod	TRPC4 ctr inh 2	TRPC6 block conf	TRPC6 act confirm
CC(C)Oc1ccc(C(=O)Nc2ccc(N3CCCCC3)cc2)cc1	-8	i	i	i	i	-5.9*	.	.	.	.	i	i	i	i	i	i
CC(C)NCC(O)Cn1c2c(c3ccccc31)CCc1c-2cnn1-c1ccccc1 (configuration not stated)	25	i	i	i	i	-10*	28%*	-23%*	40%*	-326%*	.	.	.	.	85%*	i
COc1cc(/C=C/C(=O)c2ccc3c(c2)OCO3)cc(Cl)c1O	-12	52*	100*	i	i	i	.	.	.	.	+	+	258%*	54%*	.	342%*
O=C(NCC(c1ccco1)N1CCCC1)c1ccccc1Sc1ccc(C(F)(F)F)cc1[N+](=O)[O-] (configuration not stated)	.	i	i	i	i	-6.6*	i	3.1%*	245%*	i	.	.	.	.	i	i
COc1cc(C(=O)OCC(=O)Nc2c(F)cccc2F)cc(OC)c1C	-6	i	i	i	i	i	.	.	.	.	.	.	.	.	.	.
Cc1cc2nc3ccc(N(C)C)cc3nc2cc1N	.	i	i	i	i	-6.4*	.	.	.	.	-82%*	i	-42%*	i	i	i
C=CCOc1ccc(C(=O)n2cc(C(=O)OC)c3ccccc32)cc1	-16	i	i	i	i	i	.	.	.	.	.	.	.	.	.	.
Oc1sc(C=Nc2ccccc2)c2ccccc12	0	13*	i	i	i	i	.	.	.	.	322%*	i	139%*	46%*	i	i
OC(c1cccs1)(c1cccs1)C1C[N+]2(CF)CCC1CC2 (configuration not stated)	-1	i	i	i	i	-6.4*	.	.	.	.	i	i	i	i	40%*	i
Cc1ccc(NC(=S)NC(=O)Cc2ccccc2)c(O)c1	-18	i	i	i	i	i	.	.	.	.	.	.	.	.	.	.
Oc1ccccc1Nc1nc(NCc2ccccc2)c2ccccc2n1	30	i	i	i	i	i	.	.	.	.	.	.	.	.	.	.
CCNC(=S)N(CCc1c(C)[nH]c2ccc(Cl)cc12)Cc1cccnc1	-15	i	i	i	i	-5.8*	.	.	.	.	i	i	i	i	i	i
CCN1CCCC1CNC(=O)c1ccc(Sc2ccc(F)cc2)c([N+](=O)[O-])c1 (configuration not stated)	25	i	i	i	i	-8.2*	.	.	.	.	i	i	i	56%*	52%*	i
COc1ccc(Nc2nc(NCC3CCCO3)c3ccccc3n2)c(OC)c1 (configuration not stated)	13	i	i	i	-6*	-9.8*	48%*	-16%*	i	-223%*	.	.	.	.	75%*	i
Cc1ccc(Nc2c(-c3ccccc3O)nc3cnccn23)cc1	-18	i	i	i	i	-6.6*	.	.	.	.	i	i	-11%*	68%*	i	i
CC(C)c1nc(N2CCOCC2)c(C#N)c2c1CCCC2	-6	i	i	i	i	-5.5*	.	.	.	.	i	i	18%*	i	i	.
Cc1onc(-c2c(Cl)cccc2Cl)c1C(=O)N1CCc2ccccc21	-18	i	i	i	i	-5.1*	.	.	.	.	i	i	12%*	i	i	i
CCn1ncc(S(=O)(=O)N2CCN(c3cccc(OC)c3)CC2)c1C	-17	i	i	i	i	i	.	.	.	.	.	.	.	.	.	.
CCOC(=O)CNS(=O)(=O)c1ccc(S(=O)(=O)N2CCCC2)cc1	-4	i	i	i	i	-7.8*	i	i	i	i	.	.	.	.	i	i
COc1ccc(CN2CC(C(=O)NCCCN3CCCCC3)CC2=O)cc1 (configuration not stated)	-3	i	i	i	i	i	.	.	.	.	.	.	.	.	.	.
COc1ccccc1N(CC1CO1)S(=O)(=O)c1ccc(C)cc1 (configuration not stated)	-16	i	i	i	i	i	.	.	.	.	.	.	.	.	.	.
NS(=O)(=O)c1ccc(NC(=S)NCc2ccc3c(c2)OCO3)cc1	13	i	i	i	i	-6.8*	.	.	.	.	i	i	i	i	i	i
CCCCOc1ccc(CSc2nnc(C)n2N)cc1[N+](=O)[O-]	-2	i	i	i	i	i	.	.	.	.	.	.	.	.	.	.
Cc1cnc(C(=O)N2CCCC(C(=O)c3ccc(Cl)cc3C)C2)cn1 (configuration not stated)	-19	i	i	i	i	-5.3*	.	.	.	.	i	i	14%*	i	46%*	.
